Published values of several laboratories.
Each line is one published result; the experiments were not run side by side.
Target: Microtubule-associated serine/threonine-protein kinase 1 (MAST1, Homo sapiens, UniProt Q9Y2H9)

With `COc1ncc2cc3ccccc3nc2c1C#N` the remaining binding was 98% (cell-free assay, competition with immobilised ligand; 5 µM).
The remaining binding of `CCC(=O)N[C@@H]1CC[C@H](C(=O)N(C)c2ccc(-c3nc4ccccc4o3)cc2)C1` is reported as 94% (cell-free assay, competition with immobilised ligand; 1 µM).
`C[C@H]1CCN(c2nccc(-c3cnn4ncccc34)n2)C1` has a remaining binding of 82% (binding; 1 µM).
`O=C(c1ccc(Nc2nccc(-c3cc4ccccc4s3)n2)cc1)N1CCC(N2CCCC2)CC1` has a remaining binding of 53% (binding, competition with immobilised ligand; 1 µM).
For `CC(=O)N1CCC(c2ccc(C(=O)NC3=NCCN3)cc2C(F)(F)F)CC1`, the remaining binding was 87% (cell-free assay, competition with immobilised ligand; 1 µM).
For `N[C@H]1CCN(c2nccc(-c3cnn4ncccc34)n2)C1`, the remaining binding was 100% (binding; 1 µM).
With `c1cncc(-c2cccc(Nc3nccc(NC4CCCCC4)n3)c2)c1` the remaining binding was 95% (binding, competition with immobilised ligand; 10 µM).
`O=c1nc(-c2ccccn2)sc2ccccc12` has a remaining binding of 73% (binding, competition with immobilised ligand; 1 µM).
`O=C(NCCCN1CCOCC1)c1ccc(Nc2ncc(Cl)c(-c3ccc(Cl)s3)n2)cc1` gave a remaining binding of 63% (binding, competition with immobilised ligand; 1 µM).
The remaining binding of `COc1cnc(Nc2cccc(S(N)(=O)=O)c2)nc1N1CCN(c2ccccc2)CC1` is reported as 69% (binding, competition with immobilised ligand; 1 µM).
`CCCOc1ccc([C@@H]2[C@@H](C(=O)O)[C@H](c3ccc4c(c3)OCO4)CN2CC(=O)Nc2c(CC)cccc2CC)cc1` has a remaining binding of 100% (cell-free assay, competition with immobilised ligand; 1 µM).
`F[C@@H]1CCN(c2nccc(-c3cnn4ncccc34)n2)C1` gave a remaining binding of 100% (binding; 1 µM).
For `COc1cnc(Nc2cccc(S(N)(=O)=O)c2)nc1N1CCN(c2ccccc2)C(=O)C1`, the remaining binding was 100% (binding, competition with immobilised ligand; 1 µM).
With `Cc1cnn2ncc(-c3ccnc(N(C)C)n3)c2c1` the remaining binding was 100% (binding; 1 µM).
`CCN1CCN(Cc2ccc(C(=O)Nc3ccc(C)c(Oc4ccc5c(c4)CC(=O)N5)c3)cc2C(F)(F)F)CC1` has a remaining binding of 100% (binding, competition with immobilised ligand; 1 µM).
The remaining binding of `O=C(NCCCN1CCOCC1)c1ccc(Nc2nccc(-c3cc4ccccc4s3)n2)cc1` is reported as 78% (binding, competition with immobilised ligand; 1 µM).
`CS(=O)(=O)N1CCCC(NC(=O)[C@H](CCC2CCCCC2)NC(=O)c2ccc(CNc3ncnc4c3nnn4-c3ccccc3)cc2)C1` (stereo partly drawn) has a remaining binding of 100% (cell-free assay, competition with immobilised ligand; 0.1 µM).
The remaining binding of `CN(C)c1nccc(-c2cnn3ncccc23)n1` is reported as 76% (binding; 1 µM).
`O=C(NCC1CCOCC1)c1n[nH]cc1NC(=O)c1c(F)cccc1F` has a remaining binding of 51% (binding, competition with immobilised ligand; 1 µM).
`CN(CCCC(F)(F)F)c1nccc(-c2cnn3ncccc23)n1` has a remaining binding of 100% (binding; 1 µM).
`CN([C@@H]1CCc2c(CC(=O)O)c3ccccc3n2C1)S(=O)(=O)c1ccc(F)cc1` gave a remaining binding of 100% (cell-free assay, competition with immobilised ligand; 1 µM).
